Tests used:
Balamuthia mandrillaris [1] = assay: Antimicrobial activity against Balamuthia mandrillaris ATCC 50209 infected in HBMEC assessed as inhibition of encystment at 100 uM after 7 days; type: functional; conditions: ATCC 50209, 168 h
Outline: (§1)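 Trophozoites (>95%) held at 2 × 10^5/ml in RPMI 1640 with drug at 37°C for 48 h. SDS (0.5% final) lyses the remaining trophozoites, and a hemocytometer count is taken before and after SDS. % encystment = post-SDS/pre-SDS × 100, and percent inhibition is calculated from it; mean ± SE. For viability, cysts made before SDS were placed on HBMEC monolayers for up to 7 days and watched for trophozoite emergence.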

Balamuthia mandrillaris [2] = assay: Antimicrobial activity against Balamuthia mandrillaris ATCC 50209 infected in HBMEC assessed as inhibition of amoeba-induced cytopathogenicity at 50 uM after 24 hrs by LDH release assay; type: functional; conditions: ATCC 50209, 24 h
Outline: (§2)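 B. mandrillaris ATCC 50209 (grown on host-cell feeder layers) pretreated with drug for 45 min in serum-free medium, then added at 10^5 amoebae/well, with inhibitor still present, to primary HBMEC monolayers (RPMI 1640, 10% FBS, 10% NuSerum). Incubation at 37°C, 5% CO2, up to 24 h. Cytotoxicity read as LDH release into supernatant. Percent inhibition is relative to amoebae alone; mean ± SE.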

Balamuthia mandrillaris [3] = assay: Antimicrobial activity against Balamuthia mandrillaris ATCC 50209 infected in HBMEC assessed as inhibition of amoeba-induced cytopathogenicity at 10 uM after 24 hrs by LDH release assay; type: functional; conditions: ATCC 50209, 24 h; outline: as §2
Balamuthia mandrillaris [4] = assay: Antimicrobial activity against Balamuthia mandrillaris ATCC 50209 infected in HBMEC assessed as inhibition of encystment at 10 uM […]; type: functional; outline: as §1
Balamuthia mandrillaris [5] = assay: Antimicrobial activity against Balamuthia mandrillaris ATCC 50209 infected in HBMEC assessed as inhibition of encystment at 50 uM after 7 days; type: functional; conditions: ATCC 50209, 168 h; outline: as §1
[6] = Cytotoxicity against HBMEC assessed as LDH release at 10 ug/mL; conditions: human
Balamuthia mandrillaris [7] = assay: Antimicrobial activity against Balamuthia mandrillaris ATCC 50209 infected in HBMEC assessed as inhibition of encystment at 10 ug/mL after 7 days; type: functional; conditions: ATCC 50209, 168 h; outline: as §1
Balamuthia mandrillaris [8] = assay: Antimicrobial activity against Balamuthia mandrillaris ATCC 50209 infected in HBMEC assessed as inhibition of amoeba-induced cytopathogenicity at 5 ug/mL after 24 hrs by LDH release assay; type: functional; conditions: ATCC 50209, 24 h; outline: as §2
Balamuthia mandrillaris [9] = assay: Antimicrobial activity against Balamuthia mandrillaris ATCC 50209 infected in HBMEC assessed as inhibition of amoeba-induced cytopathogenicity at 10 ug/mL after 24 hrs by LDH release assay; type: functional; conditions: ATCC 50209, 24 h; outline: as §2
Balamuthia mandrillaris [10] = assay: Antimicrobial activity against Balamuthia mandrillaris ATCC 50209 infected in HBMEC assessed as inhibition of encystment at 5 ug/mL after 7 days; type: functional; conditions: ATCC 50209, 168 h; outline: as §1
Balamuthia mandrillaris [11] = assay: Antimicrobial activity against Balamuthia mandrillaris ATCC 50209 infected in HBMEC assessed as inhibition of amoeba-induced cytopathogenicity at 200 uM after 24 hrs by LDH release assay; type: functional; conditions: ATCC 50209, 24 h; outline: as §2
Balamuthia mandrillaris [12] = assay: Antimicrobial activity against Balamuthia mandrillaris ATCC 50209 infected in HBMEC assessed as inhibition of amoeba-induced cytopathogenicity at 100 uM after 24 hrs by LDH release assay; type: functional; conditions: ATCC 50209, 24 h; outline: as §2
Balamuthia mandrillaris [13] = assay: Antimicrobial activity against Balamuthia mandrillaris ATCC 50209 infected in HBMEC assessed as inhibition of encystment at 500 uM after 7 days; type: functional; conditions: ATCC 50209, 168 h; outline: as §1
Balamuthia mandrillaris [14] = assay: Antimicrobial activity against Balamuthia mandrillaris ATCC 50209 infected in HBMEC assessed as inhibition of encystment at 200 uM after 7 days; type: functional; conditions: ATCC 50209, 168 h; outline: as §1

Row | Structure (SMILES) | inhibition at 100 µM (Balamuthia mandrillaris [1]) [%] | inhibition at 10 µg/mL (Balamuthia mandrillaris [7]) [%] | inhibition at 5 µg/mL (Balamuthia mandrillaris [8]) [%] | inhibition at 10 µg/mL (Balamuthia mandrillaris [9]) [%] | inhibition at 5 µg/mL (Balamuthia mandrillaris [10]) [%] | also measured
1 | C=C1[C@@H](C)[C@H]2[C@H](Cc3ccccc3)NC(=O)[C@]23[C@H](OC(C)=O)/C=C/[C@@](C)(O)C(=O)[C@@H](C)C/C=C/[C@H]3[C@@H]1O [CYTOCHALASIN D] | 76 | – | – | – | – | inhibition at 50 µM (Balamuthia mandrillaris [2]): 42%; inhibition at 10 µM (Balamuthia mandrillaris [3]): 13%; inhibition at 10 µM (Balamuthia mandrillaris [4]): 42%; inhibition at 50 µM (Balamuthia mandrillaris [5]): 64%
2 | CC(=O)N1CCN(c2ccc(OCC3COC(Cn4ccnc4)(c4ccc(Cl)cc4Cl)O3)cc2)CC1 (configuration not stated) [KETOCONAZOLE] | – | 0 | 14 | 88.5 | 0 | Activity [6]: < 5%
3 | C[C@@H]1CC[C@H]2[C@@H](C)C(=O)O[C@@H]3O[C@@]4(C)CC[C@@H]1[C@]32OO4 [ARTEMISININ] | – | 52 | 34 | 45 | 37 | –
4 | C[C@@H]1C[C@@H]([C@H](O)CC2CC(=O)NC(=O)C2)C(=O)[C@@H](C)C1 [CYCLOHEXIMIDE] | 94 | – | – | – | – | inhibition at 200 µM (Balamuthia mandrillaris [11]): 0%; inhibition at 100 µM (Balamuthia mandrillaris [12]): 44%; inhibition at 500 µM (Balamuthia mandrillaris [13]): 98.4%; inhibition at 200 µM (Balamuthia mandrillaris [14]): 95%
5 | Nc1nc(=O)[nH]cc1F [FLUCYTOSINE] | – | 56 | 20 | 61 | 43 | –
6 | CCC[C@@H]1C[C@@H](C(=O)N[C@@H]([C@H]2O[C@H](SC)[C@H](O)[C@@H](O)[C@H]2O)[C@H](C)Cl)N(C)C1 [CLINDAMYCIN] | – | 0 | 16 | 10 | 4 | –
